The text below walks through data of ChEMBL document CHEMBL4190374, “Structure-Function Evaluation of Imidazopyridine Derivatives Selective for δ-Subunit-Containing γ-Aminobutyric Acid Type A (GABAA) Receptors” (J Med Chem, 2018).

Each structure is given as a SMILES string. pIC50: −log10 of the molar value. Activity calls are given as the source filed them. No cut-off for these calls is given here.

For assay [1], the target named is T1, Gamma-aminobutyric acid receptor subunit alpha-6/beta-3 (Rattus norvegicus, UniProt P30191+P63079). As to the kind of experiment: Displacement of [3H]EBOB from rat GABA-A receptor alpha6beta3 expressed in HEK293 cell membranes after 90 mins by liquid scintillation counting analysis. Summed up: (§1)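 Crude membranes from HEK 293 cells transiently Ca-phosphate-transfected with rat subunit cDNAs, harvested at 48 h. Membranes (150-200 µg protein) incubated with 3 nM [3H]EBOB in 50 mM Tris/citrate pH 7.3 plus 0.2 M NaCl. Compound up to 10 µM, final DMSO 0.1%, no GABA, 90 min at 21 °C. Bound radioligand collected by GF/C filtration and counted by scintillation.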
T1 sequence (P30191 whole entry): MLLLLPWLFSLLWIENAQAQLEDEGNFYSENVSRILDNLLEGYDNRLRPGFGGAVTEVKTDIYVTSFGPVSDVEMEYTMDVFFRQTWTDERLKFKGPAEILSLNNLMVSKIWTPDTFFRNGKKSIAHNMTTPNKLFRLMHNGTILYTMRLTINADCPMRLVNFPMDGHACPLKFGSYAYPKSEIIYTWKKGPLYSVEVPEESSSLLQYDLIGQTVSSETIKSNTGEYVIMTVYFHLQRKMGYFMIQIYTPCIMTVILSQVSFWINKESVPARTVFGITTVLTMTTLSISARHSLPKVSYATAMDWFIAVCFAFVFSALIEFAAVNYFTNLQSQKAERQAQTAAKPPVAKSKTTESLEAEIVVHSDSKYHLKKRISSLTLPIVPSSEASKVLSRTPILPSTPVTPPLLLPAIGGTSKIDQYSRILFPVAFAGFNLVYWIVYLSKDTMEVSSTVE
T1 sequence (P63079 whole entry): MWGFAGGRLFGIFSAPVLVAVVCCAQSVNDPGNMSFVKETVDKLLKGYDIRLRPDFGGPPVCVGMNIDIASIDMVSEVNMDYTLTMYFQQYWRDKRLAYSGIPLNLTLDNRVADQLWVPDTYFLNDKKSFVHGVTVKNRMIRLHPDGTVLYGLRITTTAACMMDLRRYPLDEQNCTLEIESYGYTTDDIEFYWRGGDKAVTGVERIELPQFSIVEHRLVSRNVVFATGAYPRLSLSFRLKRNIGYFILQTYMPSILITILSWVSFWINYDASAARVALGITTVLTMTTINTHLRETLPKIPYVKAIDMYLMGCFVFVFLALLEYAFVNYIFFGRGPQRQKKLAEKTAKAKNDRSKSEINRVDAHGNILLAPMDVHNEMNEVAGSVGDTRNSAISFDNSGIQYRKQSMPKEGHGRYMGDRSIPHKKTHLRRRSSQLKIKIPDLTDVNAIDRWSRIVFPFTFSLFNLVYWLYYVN
For orientation: In a radioligand displacement assay an active substance lowers the binding of a labelled ligand.

For assay [2], the target named is T2, Gamma-aminobutyric acid receptor subunit alpha-6/beta-3/gamma-2 (Rattus norvegicus, UniProt P18508+P30191+P63079). As to the kind of experiment: Displacement of [3H]EBOB from rat GABA-A receptor alpha6beta3gamma2 expressed in HEK293 cell membranes after 90 mins by liquid scintillation counting analysis. Summed up:
as §1

The target in assay [3] is T3, Gamma-aminobutyric acid receptor subunit alpha-6/beta-3/delta (Rattus norvegicus, UniProt P18506+P30191+P63079). As to the kind of experiment: Displacement of [3H]EBOB from rat GABA-A receptor alpha6beta3delta expressed in HEK293 cell membranes after 90 mins by liquid scintillation counting analysis. Summed up: as §1
T3 sequence (P18506 whole entry): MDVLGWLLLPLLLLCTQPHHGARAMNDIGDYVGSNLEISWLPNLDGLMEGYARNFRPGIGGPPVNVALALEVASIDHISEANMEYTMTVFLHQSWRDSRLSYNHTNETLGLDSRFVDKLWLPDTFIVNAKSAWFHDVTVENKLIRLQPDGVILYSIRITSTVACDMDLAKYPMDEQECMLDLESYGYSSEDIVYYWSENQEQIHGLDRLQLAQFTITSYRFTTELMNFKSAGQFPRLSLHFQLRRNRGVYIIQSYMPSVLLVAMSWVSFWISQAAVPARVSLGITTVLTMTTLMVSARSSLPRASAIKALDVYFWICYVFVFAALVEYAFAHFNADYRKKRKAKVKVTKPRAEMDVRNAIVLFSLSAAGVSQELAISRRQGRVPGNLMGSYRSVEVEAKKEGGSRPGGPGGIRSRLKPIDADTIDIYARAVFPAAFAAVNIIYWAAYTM
T3 sequence (P30191 whole entry): as the sequence (P30191 whole entry) above
T3 sequence (P63079 whole entry): as the sequence (P63079 whole entry) above
For assay [4], the target named is T4, Gamma-aminobutyric acid receptor subunit alpha-6/beta-3 (Rattus norvegicus) (UniProt P30191+P63079). Description: Displacement of [3H]EBOB from rat GABA-A receptor alpha6beta3 expressed in HEK293 cell membranes up to 20 uM after 90 mins by liquid scintillation counting analysis relative to control.
For assay [5], the target named is T5, Gamma-aminobutyric acid receptor subunit alpha-6/beta-3/gamma-2 (Rattus norvegicus) (UniProt P18508+P30191+P63079). As to the kind of experiment: Displacement of [3H]EBOB from rat GABA-A receptor alpha6beta3gamma2 expressed in HEK293 cell membranes up to 20 uM after 90 mins by liquid scintillation counting analysis relative to control.
The target in assay [6] is T6, Gamma-aminobutyric acid receptor subunit alpha-6/beta-3/delta (Rattus norvegicus) (UniProt P18506+P30191+P63079). As to the kind of experiment: Displacement of [3H]EBOB from rat GABA-A receptor alpha6beta3delta expressed in HEK293 cell membranes up to 20 uM after 90 mins by liquid scintillation counting analysis relative to control.
Assay [7] concerns the target Gamma-aminobutyric acid receptor subunit alpha-6/beta-2/delta (Rattus norvegicus, UniProt P18506+P30191+P63138). Description: Displacement of [3H]EBOB from rat GABA-A receptor alpha6beta2delta expressed in HEK293 cell membranes after 90 mins by liquid scintillation counting analysis. The procedure, abridged:
as §1

The target in assay [8] is T5, Gamma-aminobutyric acid receptor subunit alpha-6/beta-3/gamma-2 (Rattus norvegicus). As to the kind of experiment: Displacement of [3H]EBOB from rat GABA-A receptor alpha6beta3gamma2 expressed in HEK293 cell membranes up to 10 uM after 90 mins by liquid scintillation counting analysis relative to control. The procedure, abridged:
as §1

Assay [9] deals with Gamma-aminobutyric acid receptor subunit alpha-6/beta-2/delta (Rattus norvegicus) (UniProt P18506+P30191+P63138). Description: Displacement of [3H]EBOB from rat GABA-A receptor alpha6beta2delta expressed in HEK293 cell membranes up to 10 uM after 90 mins by liquid scintillation counting analysis relative to control. Summed up: as §1
Assay [10] addresses Gamma-aminobutyric acid receptor subunit alpha-1/beta-3/gamma-2 (Rattus norvegicus) (UniProt P18508+P62813+P63079). As to the kind of experiment: Displacement of [3H]EBOB from rat GABA-A receptor alpha1beta3gamma2 expressed in HEK293 cell membranes at 20 uM after 90 mins by liquid scintillation counting analysis relative to control.
Assay [11] addresses Gamma-aminobutyric acid receptor subunit alpha-1/beta-3/delta (Rattus norvegicus) (UniProt P18506+P62813+P63079). As to the kind of experiment: Displacement of [3H]EBOB from rat GABA-A receptor alpha1beta3delta expressed in HEK293 cell membranes at 20 uM after 90 mins by liquid scintillation counting analysis relative to control.
Assay [12] concerns the target Gamma-aminobutyric acid receptor subunit alpha-4/beta-3 (Rattus norvegicus) (UniProt P28471+P63079). As to the kind of experiment: Displacement of [3H]EBOB from rat GABA-A receptor alpha4beta3 expressed in HEK293 cell membranes at 20 uM after 90 mins by liquid scintillation counting analysis relative to control.
The target in assay [13] is Gamma-aminobutyric acid receptor subunit alpha-4/beta-3/gamma-2 (Rattus norvegicus) (UniProt P18508+P28471+P63079). As to the kind of experiment: Displacement of [3H]EBOB from rat GABA-A receptor alpha4beta3gamma2 expressed in HEK293 cell membranes at 20 uM after 90 mins by liquid scintillation counting analysis relative to control.
Assay [14] addresses Gamma-aminobutyric acid receptor subunit alpha-4/beta-3/delta (Rattus norvegicus) (UniProt P18506+P28471+P63079). As to the kind of experiment: Displacement of [3H]EBOB from rat GABA-A receptor alpha4beta3delta expressed in HEK293 cell membranes at 20 uM after 90 mins by liquid scintillation counting analysis relative to control.
For assay [15], the target named is T4, Gamma-aminobutyric acid receptor subunit alpha-6/beta-3 (Rattus norvegicus). Description: Displacement of [3H]EBOB from rat GABA-A receptor alpha6beta3 expressed in HEK293 cell membranes at 20 uM after 90 mins by liquid scintillation counting analysis relative to control.
For assay [16] the target is unchanged. As to the kind of experiment: (§2) Displacement of [3H]EBOB from rat GABA-A receptor alpha6beta3 expressed in HEK293 cell membranes after 90 mins in presence of GABA by liquid scintillation counting analysis.
Assay [17] deals with T1, Gamma-aminobutyric acid receptor subunit alpha-6/beta-3. The description is as §2.
Assay [18] concerns the target T5, Gamma-aminobutyric acid receptor subunit alpha-6/beta-3/gamma-2 (Rattus norvegicus). Description: (§3) Displacement of [3H]EBOB from rat GABA-A receptor alpha6beta3gamma2 expressed in HEK293 cell membranes after 90 mins in presence of GABA by liquid scintillation counting analysis.
For assay [19], the target named is T2, Gamma-aminobutyric acid receptor subunit alpha-6/beta-3/gamma-2. The assay is described as §3.
Assay [20] concerns the target T6, Gamma-aminobutyric acid receptor subunit alpha-6/beta-3/delta (Rattus norvegicus). As to the kind of experiment: (§4) Displacement of [3H]EBOB from rat GABA-A receptor alpha6beta3delta expressed in HEK293 cell membranes after 90 mins in presence of GABA by liquid scintillation counting analysis.
In assay [21] the target is T3, Gamma-aminobutyric acid receptor subunit alpha-6/beta-3/delta. The assay is described as §4.
The target in assay [22] is GABA A receptor alpha-6/beta-2/gamma-2 (Rattus norvegicus) (UniProt P18508+P30191+P63138). Description: Displacement of [3H]EBOB from rat GABA-A receptor alpha6beta2gamma2 expressed in HEK293 cell membranes at 10 uM after 90 mins by liquid scintillation counting analysis relative to control. Summed up:
as §1

Assay [23] has as its target Gamma-aminobutyric acid receptor subunit alpha-6/beta-2 (Rattus norvegicus) (UniProt P30191+P63138). Description: Displacement of [3H]EBOB from rat GABA-A receptor alpha6beta2 expressed in HEK293 cell membranes at 10 uM after 90 mins by liquid scintillation counting analysis relative to control. The procedure, abridged:
as §1

T2 sequence (P18508 whole entry): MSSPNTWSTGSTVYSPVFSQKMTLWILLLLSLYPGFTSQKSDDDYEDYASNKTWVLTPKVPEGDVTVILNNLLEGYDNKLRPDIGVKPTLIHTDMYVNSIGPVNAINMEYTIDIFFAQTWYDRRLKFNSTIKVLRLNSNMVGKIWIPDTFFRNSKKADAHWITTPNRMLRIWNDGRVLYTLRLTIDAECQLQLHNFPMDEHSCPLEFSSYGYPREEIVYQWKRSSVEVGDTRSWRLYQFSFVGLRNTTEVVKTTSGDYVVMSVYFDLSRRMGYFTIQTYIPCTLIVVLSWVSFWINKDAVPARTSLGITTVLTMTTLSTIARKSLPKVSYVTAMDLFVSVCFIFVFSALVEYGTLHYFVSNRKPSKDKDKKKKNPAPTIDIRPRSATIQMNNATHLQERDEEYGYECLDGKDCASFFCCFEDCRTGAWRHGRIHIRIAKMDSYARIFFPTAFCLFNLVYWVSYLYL
T2 sequence (P30191 whole entry): as the sequence (P30191 whole entry) above
T2 sequence (P63079 whole entry): as the sequence (P63079 whole entry) above
Chain of Gamma-aminobutyric acid receptor subunit alpha-6/beta-2/delta (P18506 whole entry): as the sequence (P18506 whole entry) above
Chain of Gamma-aminobutyric acid receptor subunit alpha-6/beta-2/delta (P30191 whole entry): as the sequence (P30191 whole entry) above
Chain of Gamma-aminobutyric acid receptor subunit alpha-6/beta-2/delta (P63138 whole entry): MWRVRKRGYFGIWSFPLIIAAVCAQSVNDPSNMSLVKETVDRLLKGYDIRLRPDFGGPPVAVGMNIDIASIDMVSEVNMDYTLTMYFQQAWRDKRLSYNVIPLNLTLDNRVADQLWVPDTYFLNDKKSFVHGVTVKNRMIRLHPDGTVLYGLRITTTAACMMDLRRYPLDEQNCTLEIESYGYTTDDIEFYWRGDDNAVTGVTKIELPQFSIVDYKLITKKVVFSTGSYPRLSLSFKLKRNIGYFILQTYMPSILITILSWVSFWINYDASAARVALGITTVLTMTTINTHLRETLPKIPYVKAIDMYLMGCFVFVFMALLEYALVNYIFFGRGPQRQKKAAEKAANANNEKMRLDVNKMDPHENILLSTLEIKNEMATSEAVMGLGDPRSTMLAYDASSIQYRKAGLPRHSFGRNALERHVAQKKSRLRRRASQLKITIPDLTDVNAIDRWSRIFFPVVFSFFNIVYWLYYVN

The pIC50 is the IC50 on a negative log10 scale, so that one unit is a factor of ten. As for `O=C(Nc1c(-c2cccs2)nc2ccc(Br)cn12)C1CCCCC1`, the negative logarithm of the IC50 (pIC50) in assay [1] is 4.80; in [2], 4.60; in assay [3] it was 5.00. Also, the Imax is 21% in assay [4], greater than 89% in [5] and 85% in assay [6].
For the compound `CCCCOc1ccc(C(=O)Nc2c(-c3cccs3)nc3ccc(Br)cn23)cc1`, the pIC50 is 5.66 in assay [3]; 5.61 in assay [7]; 5.39 in [17]; 5.36 in assay [19]; 6.06 in assay [21]. Besides, the Imax in assay [8] was found to be 10%; in assay [9], 54%; in [16], 26%; in assay [18] it was 40%; in assay [20], 51%; in assay [22] it was 13%. Besides, the inhibition entry in assay [10], in assay [11], in assay [12], in [13], in assay [14] and in assay [15] was “inactive” each time. The inhibition entry in [23] is “inactive”.
